Columns and labels:
Type in all cases: cell-based
IL-6 = IL-6 level by ELISA in conditioned medium of LPS-human macrophages; settings: 14b at EC50 (5.3 µmol/mL), 48 h
How it was run: (§1)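 IL-6, IL-1β, TNF-α and NF-κB levels were measured in LPS-stimulated human macrophages exposed to test compound. Comparison groups were untreated LPS-macrophages as negative control and dexamethasone-treated macrophages as reference.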

HO-1 (HMOX1) = test: HO-1; settings: LPS-human macrophages, 48 h; 14b at EC50 (5.3 µmol/mL); qPCR
How it was run: (§2)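 LPS-stimulated human macrophages (inflammatory model) were exposed to test compound at 5.3 µmol/mL for 48 h. Akt and HMOX1 (HO-1) gene expression was measured alongside untreated LPS-macrophages as negative control and dexamethasone-treated macrophages as reference. Expression is reported as fold change relative to untreated macrophage cells.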

TNF-α = TNF-α level by ELISA in conditioned medium of LPS-human macrophages; settings: 14b at EC50 (5.3 µmol/mL), 48 h
How it was run: as §1

NF-kβ = NF-kβ level by ELISA in LPS-human macrophages; settings: 14b at EC50 (5.3 µmol/mL), 48 h
How it was run: as §1

IL-1β = IL-1β level by ELISA in conditioned medium of LPS-human macrophages; settings: 14b at EC50 (5.3 µmol/mL), 48 h
How it was run: as §1

Akt = Akt gene expression by qPCR in LPS-human macrophages; settings: 48 h, 14b at EC50 (5.3 µmol/mL)
How it was run: as §2

SMILES	reduction in IL-6 level relative to negative control cells (IL-6) [fold]	upregulation of HO-1 gene expression compared to untreated macrophage cells (HO-1 (HMOX1)) [fold]	reduction in TNF-α level relative to untreated control cells (TNF-α) [fold]	NF-kβ modulation compared with Dexa (in words) (NF-kβ)	reduction in NF-kβ level relative to untreated control cells (NF-kβ) [fold]	reduction in IL-1β level relative to untreated macrophage cells (IL-1β) [fold]	increase in Akt gene expression relative to untreated macrophage cells (Akt) [fold]
COc1ccc(C(C)=NNC(=O)COc2ccc3c(C)cc(=O)oc3c2C)cc1OC [Compound 14b, 2–(4,8-Dimethyl-2-oxo-2H-chromen-7-yloxy)-N'-(1–(3,4-dimethoxyphenyl)ethylidene)acetohydrazide]	1.41	6.5	1.19	comparable efficacy to Dexa	2.31	1.65	–
C[C@@H]1C[C@H]2[C@@H]3CCC4=CC(=O)C=C[C@]4(C)[C@@]3(F)[C@@H](O)C[C@]2(C)[C@@]1(O)C(=O)CO [Dexa, dexamethasone, reference compound]	–	4.38	–	–	–	–	3.2
